PubChem BioAssay AID602209 (Southern Research Specialized Biocontainment Screening …, 2012)
Activity calls are given as the source filed them.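 Rule for the calls: active = inhibition of 30% or more at any tested concentration; inactive = the rest.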

Target: M17 leucyl aminopeptidase (Plasmodium falciparum 3D7)
Experiment: Inhibition of P. falciparum M17 aminopeptidase – biochemical, QFRET, set 2, counter-screen for PfM1AAP inhibitor project, dose response (AID 602209)
Details: recombinant PfM17LAP, H-Leu-NHMec fluorogenic cleavage
Method in brief: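 Material: recombinant Plasmodium falciparum M17 leucine aminopeptidase enzyme; Medium: Tris-HCl pH 7.5 plus CoCl2; Reagent: H-Leu-NHMec, a fluorogenic peptide substrate, at 0.1 mM final; Compound dosing: 100–0.2 µM, 2-fold dilutions; Times: Enzyme–substrate reaction 90 min at room temperature; Measured by: NHMec fluorescence; Read-out basis: % inhibition and IC50 via 4-parameter fit; Controls: no-enzyme background wells.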

Row | SMILES | IC50 [µM] | inhibition (at 100 µM (top of the series)) | also measured
1 | CC[C@H](C)[C@H](NC(=O)c1ccc(C(C)(C)C)cc1)C(=O)NCc1ccc2c(c1)OCO2 |  |  | inhibition (at 1.56 µM (top of the series)): inactive
2 | CC[C@H](C)[C@H](NS(=O)(=O)c1ccc(Br)s1)C(=O)NCc1ccc(Cl)cc1 |  | inactive | 
3 | CC[C@H](C)[C@H](NS(=O)(=O)c1ccc(Br)s1)C(=O)NCc1ccc2c(c1)OCO2 |  | inactive | 
4 | O=C(NCc1ccc(Cl)cc1)C1CCN(S(=O)(=O)c2ccc(Br)s2)CC1 | 38.9 |  | 

More lines, main results first:

Row | IC50 [µM] | inhibition (at 100 µM (top of the series)) | SMILES | also measured
5 | 3.57 |  | O=C(NCc1ccc2c(c1)OCO2)C1CCN(S(=O)(=O)c2ccc(Br)s2)CC1 | 
6 | 8.81 |  | O=C(NCc1ccc(F)cc1)C1CCN(S(=O)(=O)c2ccc(Br)s2)CC1 | 
7 | 3.52 |  | O=C(NCc1ccccc1)C1CCN(S(=O)(=O)c2ccc(Br)s2)CC1 | 
8 |  | inactive | CC[C@H](C)[C@H](NC(=O)c1ccc(C(C)(C)C)cc1)C(=O)NCc1ccc(Cl)cc1 | 
